In data set [1] the target is Ionotropic glutamate receptor NMDA 1/2D (Rattus norvegicus, UniProt P35439+Q62645). Briefly: Positive allosteric modulation of recombinant rat GluN1/GluN2D receptor expressed in xenopus laevis oocyte assessed as potentiation of glutamate and glycine-induced current response at holding potential -40mV by two electrode voltage clamp method. The procedure, abridged: (§1)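 Two-electrode voltage clamp at -40 mV, 23°C, pH 7.4 Ba²⁺ recording solution, on Xenopus oocytes expressing rat NMDA receptors. Currents were evoked by 100 µM glutamate plus 30 µM glycine, with compound co-applied (DMSO 0.05–0.5% final). Each compound used at least 4 oocytes from at least 2 frogs.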
(Two-electrode voltage clamp is typically applied to oocytes expressing channels or transporters.)

The test system of the next data set is Brain. Briefly: Drug uptake in C57Bl/6 mouse brain at 10 mg/kg, ip after 15 to 30 mins by LC/MS/MS analysis. The format is ADME, organism-based. As to conditions: in vivo, read-out: Drug uptake. The method, boiled down:
(§2)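 Male/female not stated; 30–35 g C57Bl/6 mice given 10 mg/kg i.p. at 1.25 mg/mL in 5% NMP/20% solutol/75% of 20% hydroxypropyl-β-cyclodextrin. Blood was taken by cardiac puncture into heparin and brains were collected at 0, 15, 30, 60, 120 and 240 min, three mice per time point. Plasma and brain homogenate (1:4 water) were acetonitrile-precipitated and quantified by LC-MS/MS against an 8-point duplicate standard curve.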

Data set [2] addresses Glutamate receptor ionotropic, kainate 2 (Rattus norvegicus) (UniProt P42260). Briefly: Positive allosteric modulation of recombinant rat GluK2 receptor expressed in xenopus laevis oocyte assessed as potentiation of glutamate-induced current response at 30 uM at holding potential -40mV by two electrode voltage clamp method relative to glutamate.
Data set [3] deals with T1, Glutamate NMDA receptor; Grin1/Grin2c (Rattus norvegicus) (UniProt P35439+Q00961). The experiment in a line: Positive allosteric modulation of recombinant rat GluN1/GluN2C receptor expressed in xenopus laevis oocyte assessed as compound concentration required to show two fold increase in glutamate and glycine-induced current response at holding potential -40mV by two electrode voltage clamp method.

Data set [4] has as its target T1, Glutamate NMDA receptor; Grin1/Grin2c (Rattus norvegicus). Briefly: Positive allosteric modulation of recombinant rat GluN1/GluN2C receptor expressed in xenopus laevis oocyte assessed as potentiation of glutamate-induced current response at 30 uM at holding potential -40mV by two electrode voltage clamp method. The method, boiled down:
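Rat GluN1/GluN2C (modified GluN2C) expressed from injected mRNA in Xenopus oocytes; two-electrode voltage clamp at -40 mV, 23°C, recording solution pH 7.4 (90 NaCl, 1.0 KCl, 0.5 BaCl2, 0.005 EDTA, 10 HEPES, mM). Compound coapplied with 100 µM glutamate and 30 µM glycine; final DMSO 0.05-0.5%.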

For data set [5], the target named is T2, Glutamate NMDA receptor; Grin1/Grin2b (Rattus norvegicus) (UniProt P35439+Q00960). Briefly: Positive allosteric modulation of recombinant rat GluN1/GluN2B receptor expressed in xenopus laevis oocyte assessed as potentiation of glutamate and glycine-induced current response at 30 uM at holding potential -40mV by two electrode voltage clamp method relative to control. The procedure, abridged:
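Two-electrode voltage clamp at -40 mV, 23°C, pH 7.4 Ba²⁺ recording solution, on Xenopus oocytes expressing rat NMDA receptors. Currents were evoked by 100 µM glutamate plus 30 µM glycine, with compound co-applied (DMSO 0.05–0.5% final). […] Each compound used at least 4 oocytes from at least 2 frogs.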

Data set [6] has as its target T3, Ionotropic glutamate receptor NMDA 1/2D (Rattus norvegicus) (UniProt P35439+Q62645). The experiment in a line: Positive allosteric modulation of recombinant rat GluN1/GluN2D receptor expressed in xenopus laevis oocyte assessed as potentiation of glycine-induced current response at 30 uM at holding potential -40mV by two electrode voltage clamp method.
The nature of data set [7]: Cmax in C57Bl/6 mouse plasma at 10 mg/kg, ip after 2 hrs by LC/MS/MS analysis. In kind it is ADME, organism-based. Set-up: dose 10 mg/kg, route intraperitoneal. The method, boiled down:
as §2

In data set [8] the target is T2, Glutamate NMDA receptor; Grin1/Grin2b (Rattus norvegicus). Briefly: Positive allosteric modulation of recombinant rat GluN1/GluN2B receptor expressed in xenopus laevis oocyte assessed as potentiation of glutamate-induced current response at 30 uM at holding potential -40mV by two electrode voltage clamp method.
In data set [9] the target is T4, Glutamate NMDA receptor; Grin1/Grin2b (Rattus norvegicus, UniProt P35439+Q00960). The experiment in a line: Positive allosteric modulation of recombinant rat GluN1/GluN2B receptor expressed in xenopus laevis oocyte assessed as potentiation of glutamate and glycine-induced current response at holding potential -40mV by two electrode voltage clamp method. The procedure, abridged: as §1

Another data set has as its system Liver. The experiment in a line: Drug level in human liver microsomes treated with (3-chlorophenyl)(6-isopropoxy-1-((4-methoxyphenoxy)methyl)-3,4-dihydroisoquinolin-2(1H)-yl)methanethione at […] measured at 30 mins by LC/MS/MS analysis. In kind it is ADME, microsome. As to conditions: 0.5 h. (Liver microsomes are vesicles of endoplasmic reticulum, rich in cytochrome P450 enzymes.)

Data set [10] can be described thus: Drug uptake in C57Bl/6 mouse brain at 10 mg/kg, ip after 4 hrs by LC/MS/MS analysis. The format is ADME, organism-based. Conditions: read-out: Drug uptake. The procedure, abridged: as §2
Data set [11] is described as follows: Ratio of drug level in C57Bl/6 mouse brain to plasma at 10 mg/kg, ip after 4 hrs by LC/MS/MS analysis. In kind it is ADME, organism-based. The procedure, abridged: as §2
The target of data set [12] is T2, Glutamate NMDA receptor; Grin1/Grin2b (Rattus norvegicus). The experiment in a line: Positive allosteric modulation of recombinant rat GluN1/GluN2B receptor expressed in xenopus laevis oocyte assessed as compound concentration required to show two fold increase in glutamate and glycine-induced current response at holding potential -40mV by two electrode voltage clamp method.

The next data set deals with Mus musculus. Briefly: Toxicity in C57Bl/6 mouse assessed as behavioral abnormalities at 10 mg/kg, ip. As to conditions: in vivo. In kind it is organism-based. The method, boiled down:
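C57Bl/6 mice (30–35 g) were dosed at 10 mg/kg i.p. in 5% NMP/20% solutol/75% of 20% hydroxypropyl-β-cyclodextrin and observed for behavioral abnormalities after dosing.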

A short description of data set [13]: Ratio of drug level in C57Bl/6 mouse brain to plasma at 10 mg/kg, ip after 15 mins by LC/MS/MS analysis. The format is ADME, organism-based. The procedure, abridged:
as §2

For data set [14], the target named is Glutamate receptor 1 (Rattus norvegicus) (UniProt P19490). The experiment in a line: Positive allosteric modulation of recombinant rat GluA1 receptor expressed in xenopus laevis oocyte assessed as potentiation of glutamate-induced current response at 30 uM at holding potential -40mV by two electrode voltage clamp method relative to glutamate.
The target of data set [15] is T3, Ionotropic glutamate receptor NMDA 1/2D (Rattus norvegicus). The experiment in a line: Positive allosteric modulation of recombinant rat GluN1/GluN2D receptor expressed in xenopus laevis oocyte assessed as compound concentration required to show two fold increase in glutamate and glycine-induced current response at holding potential -40mV by two electrode voltage clamp method.

Data set [16] deals with T4, Glutamate NMDA receptor; Grin1/Grin2b.

The record followed here is ChEMBL document CHEMBL4011622, “The Structure-Activity Relationship of a Tetrahydroisoquinoline Class of N-Methyl-d-Aspartate Receptor Modulators that Potentiates GluN2B-Containing N-Methyl-d-Aspartate Receptors” (J Med Chem, 2017).

Activity calls are given as the source filed them. No cut-off for these calls is given here.

Sequence of Glutamate receptor ionotropic, kainate 2 (Rattus norvegicus) (P42260 whole entry): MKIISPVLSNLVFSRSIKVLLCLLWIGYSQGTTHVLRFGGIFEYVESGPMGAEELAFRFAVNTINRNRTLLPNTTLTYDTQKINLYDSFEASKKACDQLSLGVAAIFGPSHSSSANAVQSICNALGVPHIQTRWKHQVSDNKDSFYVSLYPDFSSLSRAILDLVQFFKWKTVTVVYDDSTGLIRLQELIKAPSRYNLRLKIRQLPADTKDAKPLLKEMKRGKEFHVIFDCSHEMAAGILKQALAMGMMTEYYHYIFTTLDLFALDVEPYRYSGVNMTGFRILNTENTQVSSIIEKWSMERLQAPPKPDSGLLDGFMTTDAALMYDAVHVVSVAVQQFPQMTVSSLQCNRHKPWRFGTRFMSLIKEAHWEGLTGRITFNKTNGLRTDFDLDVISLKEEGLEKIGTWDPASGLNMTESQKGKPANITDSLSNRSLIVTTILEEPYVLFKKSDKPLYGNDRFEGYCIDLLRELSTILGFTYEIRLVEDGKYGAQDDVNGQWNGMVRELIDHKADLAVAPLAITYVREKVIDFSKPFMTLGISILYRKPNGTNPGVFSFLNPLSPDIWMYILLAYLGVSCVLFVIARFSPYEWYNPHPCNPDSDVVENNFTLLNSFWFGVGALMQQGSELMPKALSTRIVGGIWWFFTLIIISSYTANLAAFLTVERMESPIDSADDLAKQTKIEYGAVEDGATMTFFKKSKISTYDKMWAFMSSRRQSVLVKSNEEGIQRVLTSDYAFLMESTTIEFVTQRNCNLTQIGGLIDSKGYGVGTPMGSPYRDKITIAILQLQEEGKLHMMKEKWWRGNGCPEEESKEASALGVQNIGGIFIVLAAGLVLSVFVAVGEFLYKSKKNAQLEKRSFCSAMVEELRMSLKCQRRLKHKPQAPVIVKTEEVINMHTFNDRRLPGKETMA
Sequence of Glutamate receptor 1 (Rattus norvegicus) (P19490 whole entry): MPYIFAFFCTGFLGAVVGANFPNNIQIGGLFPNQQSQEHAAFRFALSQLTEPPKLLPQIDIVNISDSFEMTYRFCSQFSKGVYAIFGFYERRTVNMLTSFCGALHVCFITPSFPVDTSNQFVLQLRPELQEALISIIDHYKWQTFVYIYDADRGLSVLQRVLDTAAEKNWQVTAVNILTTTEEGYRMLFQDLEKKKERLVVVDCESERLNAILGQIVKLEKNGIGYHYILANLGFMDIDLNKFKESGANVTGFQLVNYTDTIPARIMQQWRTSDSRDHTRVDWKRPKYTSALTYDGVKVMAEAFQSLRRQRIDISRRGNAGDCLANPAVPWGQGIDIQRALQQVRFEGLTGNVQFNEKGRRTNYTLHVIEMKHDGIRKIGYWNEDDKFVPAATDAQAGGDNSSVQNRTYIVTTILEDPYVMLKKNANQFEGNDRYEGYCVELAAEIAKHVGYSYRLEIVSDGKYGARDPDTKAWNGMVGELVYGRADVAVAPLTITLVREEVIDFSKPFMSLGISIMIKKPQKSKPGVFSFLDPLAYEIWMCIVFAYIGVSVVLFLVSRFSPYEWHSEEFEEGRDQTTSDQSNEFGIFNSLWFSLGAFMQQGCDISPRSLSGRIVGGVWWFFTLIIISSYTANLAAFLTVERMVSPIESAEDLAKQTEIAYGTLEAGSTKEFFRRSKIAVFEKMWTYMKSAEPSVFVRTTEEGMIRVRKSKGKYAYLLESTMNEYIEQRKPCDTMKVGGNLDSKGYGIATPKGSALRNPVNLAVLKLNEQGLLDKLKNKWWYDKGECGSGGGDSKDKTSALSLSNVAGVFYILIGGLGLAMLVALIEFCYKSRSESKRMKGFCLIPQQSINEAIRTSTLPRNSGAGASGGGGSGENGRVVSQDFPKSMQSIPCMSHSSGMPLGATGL

As to `COc1ccc(OCC2c3ccc(OC(C)C)cc3CCN2C(=O)c2cccc(Cl)c2)cc1` (stereo not given), the 50% effective concentration (EC50) (in general, the concentration at which the effect is half-maximal) in data set [1] is 3 µM; in data set [9], 5.2 µM. Besides, the concentration in the data set on Brain worked out at 700 nM. In addition, the Activity is 96% in data set [2], 195% in data set [5], “Non-Toxic” in the data set on Mus musculus and 106% in data set [14]. The CD in [3] was determined as 4.6 µM; in [12], 64 µM; in data set [15] it was 4.9 µM. The outcome in [4], in data set [6] and in [8] was inactive. Besides, the Emax – broadly, the maximal effect, on the per cent scale that the assay sets – in data set [5] is 202%. In addition, the highest concentration (Cmax) (as a rule, the maximum level reached in the sampled fluid or tissue) in [7] turned out to be 1700 nM. Moreover, the Drug metabolism result in the data set with Liver is reported as “Metabolite_Detected”. In addition, the concentration at 4 h in [10] is 400 nM. The BPR in data set [11] was 0.9; in data set [13], 0.7.

Compound `NCCCNCCCCNCCCN` [SPERMINE] returned an EC50 in data set [16] of 100 to 200 µM.
